From ChEMBL document CHEMBL1158043, “Allergy-preventive phenolic glycosides from Populus sieboldii” (J Nat Prod, 2006)
Activity calls are given as the source filed them. No cut-off for these calls is given here.

Experiments:
[1] = test system: Mus musculus; assay: Allergy preventing effect in hen egg […]-sensitized ddY mouse assessed as inhibition blood flow decrease in tail artery at 20 mg/kg, po relative to control; type: functional, organism-based; parameters: dose 20 mg/kg
Method in brief: (§1)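 Male ddY mice, 5 weeks old, sensitized s.c. with 50 µg HEL in complete Freund's adjuvant on day 0. Compound given orally at 20 mg/kg on days 0, 3, 6 and 9, 1 h before measurement. After 10 min prewarming at 37 °C, tail subcutaneous blood flow was read by non-contact laser Doppler for 10 min daily over 9 days without anesthesia. Values are % of each mouse's normal flow, mean ± SE, n = 5, compared with HEL-sensitized controls.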

[2] = test system: Platelet; assay: Inhibition of platelet aggregation in hen egg […]-sensitized ddY mouse blood after 9 days; type: functional, tissue-based
Method in brief: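 Mice were HEL-sensitized and dosed orally at 20 mg/kg as in the blood-flow assay. On day 9, whole blood was drawn under diethyl ether anesthesia, anticoagulated with 3.8% sodium citrate and held 30 min at room temperature. Aggregation was induced with 8 µM ADP and measured by screen filtration pressure on a whole-blood aggregometer. Read-out is cohesion rate, mean ± SE, n = 5.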

[3] = test system: Mus musculus; assay: Allergy preventing effect in hen egg […]-sensitized ddY mouse assessed as inhibition of blood flow decrease in tail artery at 20 mg/kg, po after 6 days relative to control; type: functional, organism-based; parameters: dose 20 mg/kg; method in brief: as §1
[4] = test system: Mus musculus; assay: Allergy preventing effect in hen egg […]-sensitized ddY mouse assessed as inhibition of blood flow decrease in tail artery at 20 mg/kg, po after 7 days relative to control; type: functional, organism-based; parameters: dose 20 mg/kg; method in brief: as §1
[5] = test system: Mus musculus; assay: Allergy preventing effect in hen egg […]-sensitized ddY mouse assessed as inhibition of blood flow decrease in tail artery at 20 mg/kg, po after 5 days relative to control; type: functional, organism-based; parameters: dose 20 mg/kg; method in brief: as §1

Row | SMILES | Activity [1] | Activity [2] | Activity [3] | Activity [4] | Activity [5]
1 | O=C(OCc1ccc(O)c(O[C@@H]2O[C@H](CO)[C@@H](O)[C@H](O)[C@H]2O)c1)c1ccccc1 | Active | Active |  |  | 
2 | COc1cc(O)c(C(=O)/C=C/c2ccc(O)cc2)c(O[C@@H]2O[C@H](CO)[C@@H](O)[C@H](O)[C@H]2O)c1 |  | Active | Active | Active | 
3 | CC(=O)OC[C@H]1O[C@@H](Oc2cc(COC(=O)c3ccccc3)ccc2O)[C@H](O)[C@@H](O)[C@@H]1O | Active | Active |  |  | 
4 | OCc1ccccc1O[C@@H]1O[C@H](CO)[C@@H](O)[C@H](O)[C@H]1O |  |  |  |  | Active
5 | COc1cc(O[C@@H]2O[C@H](CO)[C@@H](O)[C@H](O)[C@H]2O)c2c(c1)O[C@H](c1ccc(O)cc1)CC2=O |  | inactive | Active | Active | 
